62 compounds from ChEMBL document CHEMBL3044971, “Dialkoxybenzene and dialkoxyallylbenzene feeding and oviposition deterrents against the cabbage looper, Trichoplusia ni: potential insect behavior control agents” (J Agric Food Chem, 2010) can be followed below.

Series [1] concerns Trichoplusia ni. Put plainly: Feeding deterrent activity against freshly molted third-instar larval stage of Trichoplusia ni (cabbage looper) in compound pretreated cabbage leaves after 3 to 5 hr by leaf disk choice bioassay. The class given is functional, organism-based. A digest of the protocol: (§1)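 Leaf-disk choice test on greenhouse cabbage (Stonehead) leaves from 5-6-week plants. Freshly molted third-instar T. ni from a diet-reared colony (>50 generations) were starved 4-5 h. One disk had 10 μL test solution painted on each side, the other carrier solvent only. There were 25 larvae per treatment. Run ended at ~50% control disk eaten (3-5 h). Deterrence = (C−T)/(C+T)×100 from consumed areas.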

Series [2] concerns Trichoplusia ni. Put plainly: Oviposition deterrent activity against adult female Trichoplusia ni (cabbage looper) moths introduced along with male moths into oviposition cage containing compound pretreated cabbage leaves assessed as eggs laying on the leaf disks at 0.25% after 48 hr. The class given is functional. A digest of the protocol:
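Choice test: one male and one female moth were caged with a control and a treated cabbage leaf (~100-110 cm²). Each side was sprayed with 0.5 mL MeOH or methanolic test solution at 0.25%. Values are mean ± SE, N = 35-40.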

Series [3] concerns Trichoplusia ni. The note with it: in vivo, 24 h.
For series [4], the system named is Trichoplusia ni. Put plainly: Feeding deterrent activity against freshly molted third-instar larval stage of Trichoplusia ni (cabbage looper) in compound pretreated cabbage leaves at 50 ug/cm2 after 3 to 5 hr by leaf disk choice bioassay. The class given is functional. A digest of the protocol: as §1

For the compound `C=CCc1cc(OCCCC)ccc1OCC`, the DC50 in series [1] is recorded as 22 microg/cm2. Besides, the Activity in series [2] is 64%; in series [4] it was 66%. In series [3], this compound gave a mortality of 3.3%.

Consider `C=CCc1cccc(OCCC(C)C)c1OCCC(C)C`, for which the mortality in series [3] was 7%. For the same compound, in series [4], the Activity is on record as 22%.

As to `C=CCc1c(OC)cccc1OCCC`, the DC50 in series [1] is 14 microg/cm2. Also, the values for the Activity in series [2] and in series [4] were 17% and 100%, respectively.

On to `CC(C)CCOc1ccc2c(c1)CC(C)O2` (configuration not stated), for which the DC50 in series [1] was 16 microg/cm2. Also, the Activity is listed as -12% in series [2] and 100% in series [4]. In addition, the mortality in series [3] was found to be 1%.

Take `CCCCOc1ccc2c(c1)CC(C)O2` (configuration not stated): in series [1], the DC50 is reported as 16 microg/cm2. The Activity in series [2] is -12%; in series [4] it was 100%. In series [3], this compound came in with a mortality of 1%.

As for `CCCOc1ccc2c(c1)CC(C)O2` (configuration not stated), the DC50 in series [1] amounted to 16 microg/cm2. The Activity in series [2] is reported as -12%; in series [4] it was 100%. The compound also registered a mortality in series [3] of 1%.

For `CCOc1ccc2c(c1)CC(C)O2` (configuration not stated), in series [1], the DC50 is given as 16 microg/cm2. For the same compound, the Activity in series [2] was -12%; in series [4], 100%. In series [3], this compound had a mortality of 1%.

With `COc1ccc2c(c1)CC(C)O2` (configuration not stated), in series [1], the DC50 amounted to 16 microg/cm2. Also, the values for the Activity in series [2] and in series [4] were -12% and 100%, respectively. The mortality in series [3] is given as 1%.

On to `C=CCOc1ccc(OCCC(C)C)cc1CC=C`, for which the Activity in series [4] was 29%.

In the case of `C=CCOc1ccc(OCCCC)cc1CC=C`, in series [4], the Activity was 29%.

Take `C=CCOc1ccc(OCCC)cc1CC=C`: in series [4], the Activity turned out to be 29%.

With `C=CCOc1ccc(OCC)cc1CC=C`, the Activity in series [4] was found to be 29%.

Regarding `C=CCOc1ccc(OC)cc1CC=C`, the Activity in series [4] turned out to be 29%.

Consider `C=CCc1cc(OCCC(C)C)ccc1OCCCC`, for which the Activity in series [2] was -14%; in series [4], 23%.

`C=CCc1cc(OCCCC)ccc1OCCCC`: the Activity in series [2] was -14%; in series [4], 23%.

Take `C=CCc1cc(OCC)ccc1OCCCC`: the Activity in series [2] is reported as -14%; in series [4], 23%.

On to `C=CCc1cc(OCCC)ccc1OCCCC`, for which the Activity was -14% in series [2] and 23% in series [4].

With `C=CCc1cc(OC)ccc1OCCCC`, the results for the Activity in series [2] and in series [4] were -14% and 23%, respectively.

Regarding `C=CCc1cc(OC)ccc1OCCC`, in series [1], the DC50 was 9.4 microg/cm2. Besides, the figures for the Activity in series [2] and in series [4] were 7% and 92%, respectively. The mortality in series [3] is 6.4%.

Consider `C=CCc1cc(OCCC(C)C)ccc1OCC`, for which the DC50 in series [1] came to 22 microg/cm2. The Activity in series [2] was determined as 64%; in series [4] it was 66%. This compound gave a mortality in series [3] of 3.3%.

Consider `C=CCc1cc(OCCC)ccc1OCC`, for which, in series [1], the DC50 worked out at 22 microg/cm2. Also, the Activity turned out to be 64% in series [2] and 66% in series [4]. This compound showed a mortality in series [3] of 3.3%.

`C=CCc1cc(OC)ccc1OCC`: in series [1], the DC50 turned out to be 22 microg/cm2. The Activity in series [2] was determined as 64%; in series [4] it was 66%. In series [3], this compound returned a mortality of 3.3%.

Regarding `C=CCc1cc(OCC)ccc1OCC`, the DC50 in series [1] stood at 22 microg/cm2. Besides, the Activity in series [2] amounted to 64%; in series [4], 66%. In series [3], this compound had a mortality of 3.3%.

Regarding `C=CCc1cc(OCCCC)ccc1O`, the DC50 in series [1] turned out to be 57 microg/cm2. Further, the Activity in series [2] and in series [4] was 51% each time. Further, in series [3], the mortality is listed as 3.3%.

On to `C=CCc1cc(OCCC(C)C)ccc1O`, for which, in series [1], the DC50 is recorded as 57 microg/cm2. In addition, the Activity in series [2] and in series [4] was 51% in each case. This compound also showed a mortality in series [3] of 3.3%.

Take `C=CCc1cc(OCC)ccc1O`: the DC50 in series [1] was determined as 57 microg/cm2. Moreover, the Activity in series [2] and in series [4] was 51% each time. In series [3], this compound returned a mortality of 3.3%.

Regarding `C=CCc1cc(OCCC)ccc1O`, in series [1], the DC50 is given as 57 microg/cm2. Besides, the Activity in series [2] and in series [4] was 51% throughout. In series [3], this compound returned a mortality of 3.3%.

Consider `C=CCc1cc(OC)ccc1O`, for which the DC50 in series [1] is reported as 57 microg/cm2. The Activity in series [2] and in series [4] was 51% in each case. The compound further returned a mortality in series [3] of 3.3%.

Compound `C=CCOc1c(CC=C)cccc1OCCCC` gave a mortality in series [3] of 7%. In addition, the Activity in series [4] is given as 22%.

In series [3], `C=CCOc1c(CC=C)cccc1OCCC(C)C` displayed a mortality of 7%. In addition, in series [4], the Activity is reported as 22%.

Turning to `C=CCOc1c(CC=C)cccc1OCCC`, in series [3], the mortality is given as 7%. The Activity in series [4] is recorded as 22%.

In series [3], `C=CCOc1c(CC=C)cccc1OC` came in with a mortality of 7%. Also, the Activity in series [4] is given as 22%.

Turning to `C=CCOc1c(CC=C)cccc1OCC`, in series [3], the mortality came to 7%. For the same compound, in series [4], the Activity is 22%.

For `C=CCc1cccc(OCCCC)c1OCCC(C)C`, the mortality in series [3] worked out at 7%. The Activity in series [4] is recorded as 22%.

With `C=CCc1cccc(OCCC)c1OCCC(C)C`, the mortality in series [3] was 7%. Also, the Activity in series [4] is 22%.

With `C=CCc1cccc(OC)c1OCCC(C)C`, the mortality in series [3] was 7%. In addition, in series [4], the Activity came out at 22%.

The compound `C=CCc1cccc(OCC)c1OCCC(C)C` came in with a mortality in series [3] of 7%. In series [4], the Activity came to 22%.

In series [3], `C=CCc1cccc(OCCCC)c1OCCCC` returned a mortality of 1%. Besides, in series [4], the Activity came out at 6%.

On to `C=CCc1cccc(OCCC(C)C)c1OCCCC`, for which the mortality in series [3] worked out at 1%. Also, the Activity in series [4] is recorded as 6%.

Turning to `C=CCc1cccc(OCCC)c1OCCCC`, the mortality in series [3] is on record as 1%. The Activity in series [4] was 6%.

In series [3], `C=CCc1cccc(OC)c1OCCCC` showed a mortality of 1%. Further, in series [4], the Activity is listed as 6%.

With `C=CCc1cccc(OCC)c1OCCCC`, the mortality in series [3] turned out to be 1%. Further, the Activity in series [4] came to 6%.

As for `C=CCc1cccc(OCCCC)c1OCCC`, in series [3], the mortality was 47%. In series [4], the Activity is given as 31%.

Turning to `C=CCc1cccc(OCCC(C)C)c1OCCC`, the mortality in series [3] stood at 47%. For the same compound, in series [4], the Activity amounted to 31%.

`C=CCc1cccc(OCCC)c1OCCC` returned a mortality in series [3] of 47%. The Activity in series [4] came out at 31%.

In turn, `C=CCc1cccc(OC)c1OCCC` came in with a mortality in series [3] of 47%. In addition, in series [4], the Activity came to 31%.

`C=CCc1cccc(OCC)c1OCCC` had a mortality in series [3] of 47%. In addition, the Activity in series [4] worked out at 31%.

In the case of `C=CCc1cccc(OCCCC)c1O`, the DC50 in series [1] worked out at 20.6 microg/cm2. Moreover, the results for the Activity in series [2] and in series [4] were 7% and 100%, respectively. The same compound yielded a mortality in series [3] of 17%.

Regarding `C=CCc1cccc(OCCC(C)C)c1O`, in series [1], the DC50 turned out to be 20.6 microg/cm2. For the same compound, the Activity in series [2] came out at 7%; in series [4] it was 100%. In series [3], this compound gave a mortality of 17%.

`C=CCc1cccc(OCC)c1O`: the DC50 in series [1] was 20.6 microg/cm2. The figures for the Activity in series [2] and in series [4] were 7% and 100%, respectively. The mortality in series [3] came to 17%.

Take `C=CCc1cccc(OCCC)c1O`: in series [1], the DC50 is 20.6 microg/cm2. Also, the values for the Activity in series [2] and in series [4] were 7% and 100%, respectively. The mortality in series [3] was 17%.

Consider `C=CCc1cccc(OC)c1O`, for which, in series [1], the DC50 worked out at 20.6 microg/cm2. In addition, the Activity in series [2] is recorded as 7%; in series [4], 100%. Besides, in series [3], the mortality is 17%.

For the compound `C=CCOc1cccc(OCCC(C)C)c1`, the Activity in series [2] turned out to be 10%.

For `C=CCOc1cccc(OC)c1`, the DC50 in series [1] was 34 microg/cm2. In addition, the Activity in series [2] is recorded as 9%; in series [4], 66%. The same compound came in with a mortality in series [3] of 33%.

As for `C=CCOc1cccc(OCC=C)c1`, the DC50 in series [1] came out at 20 microg/cm2. The Activity came out at 26% in series [2] and 97% in series [4]. Also, the mortality in series [3] is listed as 13%.

Regarding `C=CCOc1ccccc1OCCC(C)C`, the Activity in series [2] is 26%.

For `C=CCOc1ccc(OCC)cc1` [1-allyloxy-4-ethoxybenzene], in series [1], the DC50 is 30 microg/cm2. The results for the Activity in series [2] and in series [4] were 17% and 73%, respectively.

In the case of `C=CCOc1ccc(OCCC(C)C)cc1` [1-allyloxy-4-isopentoxybenzene], the Activity in series [2] is -25%.

`C=CCOc1ccc(OCCC)cc1` [1-allyloxy-4-propoxybenzene]: the DC50 in series [1] is listed as 0.5 microg/cm2. The Activity was found to be 21% in series [2] and 100% in series [4].

Regarding `C=CCOc1cccc(O)c1` [3-(ALLYLOXY)PHENOL], the values for the Activity in series [2] and in series [4] were 5% and 36%, respectively.

As to `C=CCc1ccc(O)c(OC)c1` [EUGENOL], the DC50 in series [1] came to 56 microg/cm2. In addition, in series [3], the mortality worked out at 30%. Further, the Activity in series [4] is listed as 44%.

On to `C=CCc1ccc(OC)c(OC)c1` [METHYLEUGENOL], for which the DC50 in series [1] came out at 26 microg/cm2. In addition, the values for the Activity in series [2] and in series [4] were -22% and 64%, respectively.

What is called mortality is the share of the test organisms that died.
